ChEMBL document CHEMBL4196021, “Targeting G-quadruplex DNA structures in the telomere and oncogene promoter regions by benzimidazole‒carbazole ligands” (Eur J Med Chem, 2018)
Calls of active or inactive are those of the source. The calls are words filed in the database; no cut-off is given here.

These compounds were tested on Quadruplex DNA (assay: Binding affinity to human c-Kit1 G-quadruplex DNA at 0.6 uM after 5 mins in presence of KCl by fluorescence spectroscopic method).
Format: nucleic-acid assay
Method in brief: (§1)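 Fluorescence titration at 25 °C with 0.6 µM ligand in 10 mM Tris-HCl pH 7.4, 100 mM KCl, 0.1 mM EDTA. Preformed G4 DNA was added stepwise, with 5 min incubation before each spectrum. Excitation 330 nm; emission 350–550 nm, slit 5 nm.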

**Q.** For `CN1CCN(CCCCn2c3ccc(-c4nc5cc(N6CCOCC6)ccc5[nH]4)cc3c3cc(-c4nc5cc(N6CCOCC6)ccc5[nH]4)ccc32)CC1`, which Activity is on record?
**A.** The Activity was “Active”.

The compounds below were run on Quadruplex DNA (assay: Binding affinity to human c-Myc G-quadruplex DNA at 0.6 uM after 5 mins in presence of KCl by fluorescence spectroscopic method).
Format: nucleic-acid assay
Method in brief: as §1

**Q.** How did the Activity turn out when `CN1CCN(CCCCn2c3ccc(-c4nc5cc(N6CCOCC6)ccc5[nH]4)cc3c3cc(-c4nc5cc(N6CCOCC6)ccc5[nH]4)ccc32)CC1` was run?
**A.** Its Activity is “Active”.

Each compound was assayed on Quadruplex DNA (assay: Binding affinity to human telomeric G-quadruplex DNA at 0.6 uM after 5 mins in presence of KCl by fluorescence spectroscopic method).
Format: nucleic-acid assay
Method in brief: as §1

**Q.** How did the Activity turn out when `CN1CCN(CCCCn2c3ccc(-c4nc5cc(N6CCOCC6)ccc5[nH]4)cc3c3cc(-c4nc5cc(N6CCOCC6)ccc5[nH]4)ccc32)CC1` was run?
**A.** The Activity was “Active”.

What follows are compounds tested on Quadruplex DNA (assay: Binding affinity to human Bcl2 G-quadruplex DNA at 0.6 uM after 5 mins in presence of KCl by fluorescence spectroscopic method).
Format: nucleic-acid assay
Method in brief: as §1

**Q.** For `CN1CCN(CCCCn2c3ccc(-c4nc5cc(N6CCOCC6)ccc5[nH]4)cc3c3cc(-c4nc5cc(N6CCOCC6)ccc5[nH]4)ccc32)CC1`, which Activity is on record?
**A.** The Activity was “Active”.

The compounds below were run on Quadruplex DNA (assay: Binding affinity to human c-Kit2 G-quadruplex DNA at 0.6 uM after 5 mins in presence of KCl by fluorescence spectroscopic method).
Format: nucleic-acid assay
Method in brief: as §1

**Q.** With `CN1CCN(CCCCn2c3ccc(-c4nc5cc(N6CCOCC6)ccc5[nH]4)cc3c3cc(-c4nc5cc(N6CCOCC6)ccc5[nH]4)ccc32)CC1` as the compound, how does the Activity read?
**A.** The Activity was “Active”.

Each compound was assayed on Quadruplex DNA (assay: Binding affinity to human VEGF G-quadruplex DNA at 0.6 uM after 5 mins in presence of KCl by fluorescence spectroscopic method).
Format: nucleic-acid assay
Method in brief: as §1

**Q.** Which Activity does the source give for `CN1CCN(CCCCn2c3ccc(-c4nc5cc(N6CCOCC6)ccc5[nH]4)cc3c3cc(-c4nc5cc(N6CCOCC6)ccc5[nH]4)ccc32)CC1` here?
**A.** The Activity was “Active”.

These compounds were tested on Quadruplex DNA (assay: Induction of conformational changes in human telomeric G-quadruplex DNA assessed as inversion from potassium ion stabilized hybrid type mixed parallel/antiparallel G-quadruplex to stable telomere parallel-stranded G-quadruplex after 5 mins in presence of KCl by CD spectroscopic method).
Format: nucleic-acid assay
Method in brief: (§2)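 CD spectra of 5 µM G4 DNA in 10 mM Tris-HCl pH 7.4, 100 mM KCl, 0.1 mM EDTA, with or without ligand. Mixtures were heated 95 °C for 5 min and slowly cooled to room temperature. Recorded 200–400 nm at 25 °C, 100 nm/min, 2 s response, 1 cm cell; average of three scans.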

**Q.** For `CN1CCN(CCCCn2c3ccc(-c4nc5cc(N6CCOCC6)ccc5[nH]4)cc3c3cc(-c4nc5cc(N6CCOCC6)ccc5[nH]4)ccc32)CC1`, which Activity is on record?
**A.** Its Activity is “inactive”.

These compounds were tested on Quadruplex DNA (assay: Induction of conformational changes in human Bcl2 G-quadruplex DNA assessed as inversion from potassium ion stabilized hybrid type mixed parallel/antiparallel G-quadruplex to stable telomere parallel-stranded G-quadruplex after 5 mins in presence of KCl by CD spectroscopic method).
Format: nucleic-acid assay
Method in brief: as §2

**Q.** `CN1CCN(CCCCn2c3ccc(-c4nc5cc(N6CCOCC6)ccc5[nH]4)cc3c3cc(-c4nc5cc(N6CCOCC6)ccc5[nH]4)ccc32)CC1` was tested. Which Activity did it give?
**A.** Its Activity is “inactive”.

The compounds below were run on Quadruplex DNA (assay: Binding affinity to human c-Myc G-quadruplex DNA assessed as stabilization of parallel stranded topology after 5 mins in presence of KCl by CD spectroscopic method).
Format: nucleic-acid assay
Method in brief: as §2

**Q.** `CN1CCN(CCCCn2c3ccc(-c4nc5cc(N6CCOCC6)ccc5[nH]4)cc3c3cc(-c4nc5cc(N6CCOCC6)ccc5[nH]4)ccc32)CC1` was tested. Which Activity did it give?
**A.** Its Activity is “Active”.

What follows are compounds tested on Quadruplex DNA (assay: Binding affinity to human c-Kit1 G-quadruplex DNA assessed as stabilization of parallel stranded topology after 5 mins in presence of KCl by CD spectroscopic method).
Format: nucleic-acid assay
Method in brief: as §2

**Q.** Which Activity does the source give for `CN1CCN(CCCCn2c3ccc(-c4nc5cc(N6CCOCC6)ccc5[nH]4)cc3c3cc(-c4nc5cc(N6CCOCC6)ccc5[nH]4)ccc32)CC1` here?
**A.** The Activity was “Active”.

Each compound was assayed on Quadruplex DNA (assay: Binding affinity to human c-Kit2 G-quadruplex DNA assessed as stabilization of parallel stranded topology after 5 mins in presence of KCl by CD spectroscopic method).
Format: nucleic-acid assay
Method in brief: as §2

**Q.** With `CN1CCN(CCCCn2c3ccc(-c4nc5cc(N6CCOCC6)ccc5[nH]4)cc3c3cc(-c4nc5cc(N6CCOCC6)ccc5[nH]4)ccc32)CC1` as the compound, how does the Activity read?
**A.** The Activity was “Active”.

These compounds were tested on Quadruplex DNA (assay: Binding affinity to human VEGF G-quadruplex DNA assessed as stabilization of parallel stranded topology after 5 mins in presence of KCl by CD spectroscopic method).
Format: nucleic-acid assay
Method in brief: as §2

**Q.** For `CN1CCN(CCCCn2c3ccc(-c4nc5cc(N6CCOCC6)ccc5[nH]4)cc3c3cc(-c4nc5cc(N6CCOCC6)ccc5[nH]4)ccc32)CC1`, which Activity is on record?
**A.** The Activity was “Active”.

The compounds below were run against Quadruplex DNA (assay: Displacement of thiazole orange from human telomeric G-quadruplex DNA after 5 mins in presence of KCl by fluorescence assay).
Format: nucleic-acid assay
Method in brief: (§3)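 Thiazole orange displacement from a G4 DNA–TO complex (1 µM TO + 0.5 µM G4 DNA) in 10 mM Tris-HCl pH 7.4, 100 mM KCl, 0.1 mM EDTA. Ligand was added in increasing steps, with 5 min incubation each. Fluorescence read at ex 501/em 531 nm; % displacement = 100 − (Ft/F0 × 100). DC50 is the ligand concentration giving 50% displacement, read from plots; average of two independent experiments.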

**Q.** With `CN1CCN(CCCCn2c3ccc(-c4nc5cc(N6CCOCC6)ccc5[nH]4)cc3c3cc(-c4nc5cc(N6CCOCC6)ccc5[nH]4)ccc32)CC1` as the compound, how does the DC50 read?
**A.** Its DC50 is 1300 nM.

These compounds were tested against Quadruplex DNA (assay: Displacement of thiazole orange from human c-Myc G-quadruplex DNA after 5 mins in presence of KCl by fluorescence assay).
Format: nucleic-acid assay
Method in brief: as §3

**Q.** For `CN1CCN(CCCCn2c3ccc(-c4nc5cc(N6CCOCC6)ccc5[nH]4)cc3c3cc(-c4nc5cc(N6CCOCC6)ccc5[nH]4)ccc32)CC1`, which DC50 is on record?
**A.** Its DC50 is 850 nM.

What follows are compounds tested against Quadruplex DNA (assay: Displacement of thiazole orange from human Bcl2 G-quadruplex DNA after 5 mins in presence of KCl by fluorescence assay).
Format: nucleic-acid assay
Method in brief: as §3

**Q.** With `CN1CCN(CCCCn2c3ccc(-c4nc5cc(N6CCOCC6)ccc5[nH]4)cc3c3cc(-c4nc5cc(N6CCOCC6)ccc5[nH]4)ccc32)CC1` as the compound, how does the DC50 read?
**A.** The DC50 was 1290 nM.

These compounds were tested against Quadruplex DNA (assay: Displacement of thiazole orange from human c-Kit1 G-quadruplex DNA after 5 mins in presence of KCl by fluorescence assay).
Format: nucleic-acid assay
Method in brief: as §3

**Q.** With `CN1CCN(CCCCn2c3ccc(-c4nc5cc(N6CCOCC6)ccc5[nH]4)cc3c3cc(-c4nc5cc(N6CCOCC6)ccc5[nH]4)ccc32)CC1` as the compound, how does the DC50 read?
**A.** The DC50 was 980 nM.

These compounds were tested against Quadruplex DNA (assay: Displacement of thiazole orange from human c-Kit2 G-quadruplex DNA after 5 mins in presence of KCl by fluorescence assay).
Format: nucleic-acid assay
Method in brief: as §3

**Q.** `CN1CCN(CCCCn2c3ccc(-c4nc5cc(N6CCOCC6)ccc5[nH]4)cc3c3cc(-c4nc5cc(N6CCOCC6)ccc5[nH]4)ccc32)CC1` was tested. Which DC50 did it give?
**A.** Its DC50 is 740 nM.

Each compound was assayed against Quadruplex DNA (assay: Displacement of thiazole orange from human VEGF G-quadruplex DNA after 5 mins in presence of KCl by fluorescence assay).
Format: nucleic-acid assay
Method in brief: as §3

**Q.** Which DC50 does the source give for `CN1CCN(CCCCn2c3ccc(-c4nc5cc(N6CCOCC6)ccc5[nH]4)cc3c3cc(-c4nc5cc(N6CCOCC6)ccc5[nH]4)ccc32)CC1` here?
**A.** The DC50 was 630 nM.

The compounds below were run on Calf thymus DNA (assay: Displacement of thiazole orange from calf thymus duplex DNA after 5 mins in presence of KCl by fluorescence assay).
Format: nucleic-acid assay, Bos taurus

**Q.** Which DC50 does the source give for `CN1CCN(CCCCn2c3ccc(-c4nc5cc(N6CCOCC6)ccc5[nH]4)cc3c3cc(-c4nc5cc(N6CCOCC6)ccc5[nH]4)ccc32)CC1` here?
**A.** Its DC50 is 5520 nM.

Each compound was assayed on Quadruplex DNA (assay: Binding affinity to human telomeric G-quadruplex DNA assessed as change in melting temperature in presence of KCl by CD spectroscopic method).
Format: nucleic-acid assay
Method in brief: (§4)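 CD melting of 5 µM G4 DNA in 10 mM Tris-HCl pH 7.4, 25 mM KCl, 0.1 mM EDTA. Ligand was present during folding (heating, slow cooling). Spectra 200–400 nm over 20–96 °C in 2 °C steps, buffer blank subtracted. Tm was taken from normalized ellipticity at the positive maximum (262 nm for promoter G4s). ΔTm = ligand-bound minus DNA alone; average of two independent experiments.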

**Q.** Which ΔTm does the source give for `CN1CCN(CCCCn2c3ccc(-c4nc5cc(N6CCOCC6)ccc5[nH]4)cc3c3cc(-c4nc5cc(N6CCOCC6)ccc5[nH]4)ccc32)CC1` here?
**A.** Its ΔTm is 16.9 °C.

Each compound was assayed on Quadruplex DNA (assay: Binding affinity to human c-Myc G-quadruplex DNA assessed as change in melting temperature in presence of KCl by CD spectroscopic method).
Format: nucleic-acid assay
Method in brief: as §4

**Q.** `CN1CCN(CCCCn2c3ccc(-c4nc5cc(N6CCOCC6)ccc5[nH]4)cc3c3cc(-c4nc5cc(N6CCOCC6)ccc5[nH]4)ccc32)CC1` was tested. Which ΔTm did it give?
**A.** Its ΔTm is 8.65 °C.

These compounds were tested on Quadruplex DNA (assay: Binding affinity to human Bcl2 G-quadruplex DNA assessed as change in melting temperature in presence of KCl by CD spectroscopic method).
Format: nucleic-acid assay
Method in brief: as §4

**Q.** How did the ΔTm turn out when `CN1CCN(CCCCn2c3ccc(-c4nc5cc(N6CCOCC6)ccc5[nH]4)cc3c3cc(-c4nc5cc(N6CCOCC6)ccc5[nH]4)ccc32)CC1` was run?
**A.** The ΔTm was 5.54 °C.

These compounds were tested on Quadruplex DNA (assay: Binding affinity to human c-Kit1 G-quadruplex DNA assessed as change in melting temperature in presence of KCl by CD spectroscopic method).
Format: nucleic-acid assay
Method in brief: as §4

**Q.** For `CN1CCN(CCCCn2c3ccc(-c4nc5cc(N6CCOCC6)ccc5[nH]4)cc3c3cc(-c4nc5cc(N6CCOCC6)ccc5[nH]4)ccc32)CC1`, which ΔTm is on record?
**A.** The ΔTm was 12.2 °C.

The compounds below were run on Quadruplex DNA (assay: Binding affinity to human c-Kit2 G-quadruplex DNA assessed as change in melting temperature in presence of KCl by CD spectroscopic method).
Format: nucleic-acid assay
Method in brief: as §4

**Q.** How did the ΔTm turn out when `CN1CCN(CCCCn2c3ccc(-c4nc5cc(N6CCOCC6)ccc5[nH]4)cc3c3cc(-c4nc5cc(N6CCOCC6)ccc5[nH]4)ccc32)CC1` was run?
**A.** The ΔTm was 16.6 °C.

What follows are compounds tested on Quadruplex DNA (assay: Binding affinity to human VEGF G-quadruplex DNA assessed as change in melting temperature in presence of KCl by CD spectroscopic method).
Format: nucleic-acid assay
Method in brief: as §4

**Q.** Which ΔTm does the source give for `CN1CCN(CCCCn2c3ccc(-c4nc5cc(N6CCOCC6)ccc5[nH]4)cc3c3cc(-c4nc5cc(N6CCOCC6)ccc5[nH]4)ccc32)CC1` here?
**A.** Its ΔTm is 14.2 °C.
